# Reference: ChEMBL document CHEMBL1127345, “Synthesis, binding properties, and 18F labeling of fluorocarazolol, a high-affinity beta-adrenergic receptor antagonist” (J Med Chem, 1994)
# Key:
# [1] = system: Mus musculus; assay: The in vivo tissue distribution of mouse heart with Propranolol preadministration in 120 min, value was fractional dose per fractional body weight of the organ; format: ADME, organism-based; conditions: 2 h
# In short: (§1)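 Male CF-1 mice (25–30 g) anaesthetised with 2 mg sodium pentobarbital ip; blocked group given 0.1 mL of […] propranolol iv via tail vein (200 μg, 6.6 mg/kg), tracer 30 min later. 0.1 mL of 1–2 mCi/mL [18F]-labelled enantiomer iv via tail vein; killed by cervical dislocation, organs weighed and counted against weighed standards. %ID/g × body weight/100 gives unitless uptake; five mice per point (heart, blood, lung, kidney, liver, bone); mean ± SD.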
# [2] = system: Mus musculus; assay: The in vivo tissue distribution of mouse heart with Propranolol preadministration in 180 min, value was fractional dose per fractional body weight of the organ; format: ADME, organism-based; conditions: 3 h
# In short: (§2)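 Male CF-1 mice (25–30 g), given 2 mg sodium pentobarbital ip 30 min before tracer. Blocked groups received propranolol iv by tail vein, 0.1 mL of 1 mg/mL. About 30 min later, 0.1 mL of [18F]tracer (1–2 mCi/mL) was injected by tail vein. Mice were killed by cervical dislocation at set times, and organs were weighed and counted. Uptake is %ID/g × body weight/100, average ± SD; n=5 for heart, brain, blood, lung, kidney, liver and bone.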
# [3] = system: Mus musculus; assay: The in vivo tissue distribution of mouse kidney with Propranolol administration after 20 min, value was fractional dose per fractional body weight of the organ; format: ADME, organism-based; in short: as §2
# [4] = system: Mus musculus; assay: The in vivo tissue distribution of mouse heart with Propranolol administration after 20 min, value was fractional dose per fractional body weight of the organ; format: ADME, organism-based
# In short: (§3)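 Male CF-1 mice (25–30 g), anesthetised with 2 mg sodium pentobarbital ip 30 min before tracer. Where blocked, propranolol iv via tail vein (0.1 mL of […]; […]) about 30 min before tracer. Tracer given by tail vein, 0.1 mL at 1–2 mCi/mL. Mice killed by cervical dislocation at set times, organs weighed and counted. %ID/g × body weight/100 gives unitless uptake. Heart, brain, blood, lung, kidney, liver and bone n=5; average ± SD.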
# [5] = system: Mus musculus; assay: The in vivo tissue distribution of mouse heart with Propranolol administration after 90 min, value was fractional dose per fractional body weight of the organ; format: ADME, organism-based; conditions: 1.5 h; in short: as §3
# [6] = system: Mus musculus; assay: The in vivo tissue distribution of mouse blood with Propranolol administration after 120 min, value was fractional dose per fractional body weight of the organ; format: ADME, organism-based; conditions: 2 h; in short: as §2
# [7] = system: Mus musculus; assay: The in vivo tissue distribution of mouse brain with Propranolol administration after 180 min, value was fractional dose per fractional body weight of the organ; format: ADME, organism-based; conditions: 3 h; in short: as §2
# [8] = system: Mus musculus; assay: The in vivo tissue distribution of mouse brain with Propranolol administration after 20 min, value was fractional dose per fractional body weight of the organ; format: ADME, organism-based; in short: as §3
# [9] = system: Mus musculus; assay: The in vivo tissue distribution of mouse brain with Propranolol preadministration in 90 min, value was fractional dose per fractional body weight of the organ; format: ADME, organism-based; conditions: 1.5 h; in short: as §3
# [10] = system: Mus musculus; assay: The in vivo tissue distribution of mouse blood with Propranolol preadministration in 10 min, value was fractional dose per fractional body weight of the organ; format: ADME, organism-based
# In short: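 Male CF-1 mice, 25–30 g, anesthetized with 2 mg sodium pentobarbital ip. Propranolol pretreatment was 0.1 mL of 1 mg/mL iv by tail vein. About 30 min later, 0.1 mL of 1–2 mCi/mL [18F]tracer was given by tail vein. Mice were killed by cervical dislocation at set times. Organs were weighed and counted against weighed dose standards. %ID/g × body weight/100 gave fractional dose per fractional body weight. Blood and heart n=5.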
# [11] = system: Mus musculus; assay: The in vivo tissue distribution of mouse heart with Propranolol administration after 120 min, value was fractional dose per fractional body weight of the organ; format: ADME, organism-based; conditions: 2 h; in short: as §2
# [12] = system: Mus musculus; assay: The in vivo tissue distribution of mouse heart with Propranolol administration after 180 min, value was fractional dose per fractional body weight of the organ; format: ADME, organism-based; conditions: 3 h; in short: as §2
# [13] = system: Mus musculus; assay: The in vivo tissue distribution of mouse lung with Propranolol administration after 10 min, value was fractional dose per fractional body weight of the organ; format: ADME, organism-based; in short: as §2
# [14] = system: Mus musculus; assay: The in vivo tissue distribution of mouse lung with Propranolol administration after 120 min, value was fractional dose per fractional body weight of the organ; format: ADME, organism-based; conditions: 2 h; in short: as §1
# [15] = system: Mus musculus; assay: The in vivo tissue distribution of mouse liver with Propranolol administration after 40 min, value was fractional dose per fractional body weight of the organ; format: ADME, organism-based; in short: as §2
# [16] = system: Mus musculus; assay: The in vivo tissue distribution of mouse liver with Propranolol administration after 180 min, value was fractional dose per fractional body weight of the organ; format: ADME, organism-based; conditions: 3 h; in short: as §1
# [17] = system: Mus musculus; assay: The in vivo tissue distribution of mouse liver with Propranolol administration after 60 min, value was fractional dose per fractional body weight of the organ; format: ADME, organism-based; conditions: 1 h; in short: as §1
# [18] = system: Mus musculus; assay: The in vivo tissue distribution of mouse bone without Propranolol preadministration in 10 min, value was fractional dose per fractional body weight of the organ
# [19] = system: Mus musculus; assay: The in vivo tissue distribution of mouse lung without Propranolol preadministration in 20 min, value was fractional dose per fractional body weight of the organ
# [20] = system: Mus musculus; assay: The in vivo tissue distribution of mouse heart without Propranolol preadministration in 40 min, value was fractional dose per fractional body weight of the organ
# [21] = system: Mus musculus; assay: The in vivo tissue distribution of mouse brain without Propranolol preadministration in 60 min, value was fractional dose per fractional body weight of the organ; conditions: 1 h
# [22] = system: Mus musculus; assay: The in vivo tissue distribution of mouse liver without Propranolol preadministration in 10 min, value was fractional dose per fractional body weight of the organ
# [23] = system: Mus musculus; assay: The in vivo tissue distribution of mouse lung without Propranolol preadministration in 120 min, value was fractional dose per fractional body weight of the organ; conditions: 2 h
# [24] = system: Mus musculus; assay: The in vivo tissue distribution of mouse blood without Propranolol preadministration in 90 min, value was fractional dose per fractional body weight of the organ; conditions: 1.5 h
# [25] = system: Mus musculus; assay: The in vivo tissue distribution of mouse kidney without Propranolol preadministration in 10 min, value was fractional dose per fractional body weight of the organ
# [26] = system: Mus musculus; assay: The in vivo tissue distribution of mouse brain without Propranolol preadministration in 180 min, value was fractional dose per fractional body weight of the organ; conditions: 3 h
# [27] = system: Mus musculus; assay: The in vivo tissue distribution of mouse blood without Propranolol preadministration in 180 min, value was fractional dose per fractional body weight of the organ; conditions: 3 h
# [28] = system: Mus musculus; assay: The in vivo tissue distribution of mouse kidney without Propranolol preadministration in 60 min, value was fractional dose per fractional body weight of the organ; conditions: 1 h
# [29] = system: Mus musculus; assay: The in vivo tissue distribution of mouse kidney without Propranolol preadministration in 120 min, value was fractional dose per fractional body weight of the organ; conditions: 2 h
# [30] = The in vivo tissue distribution of mouse kidney without Propranolol preadministration in 180 min, value was fractional dose per fractional body weight of the organ; conditions: 3 h
Structure (SMILES),Dose/organ [1],Dose/organ [2],Dose/organ [3],Dose/organ [4],Dose/organ [5],Dose/organ [6],Dose/organ [7],Dose/organ [8],Dose/organ [9],Dose/organ [10],Dose/organ [11],Dose/organ [12],Dose/organ [13],Dose/organ [14],Dose/organ [15],Dose/organ [16],Dose/organ [17],Dose/organ [18],Dose/organ [19],Dose/organ [20],other results
CC(C[18F])NC[C@@H](O)COc1cccc2[nH]c3ccccc3c12 (stereo not given in full),0.28,0.14,4.43,0.85,0.48,0.3,0.06,1.22,0.35,0.57,0.27,0.1,5.23,0.45,2.11,0.5,1.61,0.67,5.1,0.76,Dose/organ [21]: 0.37; Dose/organ [22]: 3.08; Dose/organ [23]: 1.29; Dose/organ [24]: 0.43; Dose/organ [25]: 4.6; Dose/organ [26]: 0.08; Dose/organ [27]: 0.17; Dose/organ [28]: 2.63; Dose/organ [29]: 1; Dose/organ [30]: 0.67
CC(C[18F])NC[C@H](O)COc1cccc2[nH]c3ccccc3c12 (stereo not given in full),0.45,0.4,2.19,0.63,0.35,0.13,0.09,0.78,0.8,0.56,0.15,0.15,5,0.52,1.66,0.59,1.17,0.65,7.46,0.77,Dose/organ [21]: 0.81; Dose/organ [22]: 3.55; Dose/organ [23]: 4.82; Dose/organ [24]: 0.66; Dose/organ [25]: 4.18; Dose/organ [26]: 0.67; Dose/organ [27]: 0.43; Dose/organ [28]: 1.39; Dose/organ [29]: 0.83; Dose/organ [30]: 0.71
